Only some compounds are listed: those with a hit (about 1.7% of all), similar ones and a draw of the others.
AI-2 QS modul: modulators of Vibrio harveyi AI-2 quorum sensing system | activity change, % at 7.5 µM | AID 2094 | Vibrio harveyi JMH597 AI-2 luminescence/OD600 ratio, 9 h; hits give low values; strain lacks LuxN and CqsS sensors; 0 = neutral-control median | hit rate 0.4% among 300,000; in the data active means activity change below about -75%, passing the limit was not always enough;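 further: luminescence divided by OD600 gain over 9 h not by final OD600 alone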
CAL PDZ FP-1: blocks peptide binding to human CAL PDZ domain; Q9HD26; purified CAL PDZ, TMR-peptide fluorescence polarization, 1 h; inhibition, % at 20 µM; hit rate 0.02% among 330,000;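 active means highest replicate inhibition of at least 40%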;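 further: plate controls were DMSO neutral control wells for no effect and unlabeled competitor peptide control wells for full effect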
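Read-out basis: mP drop reported as inhibition | Assay system: Tagged CAL PDZ protein CerCALP, purified | Benchmarks: Unlabelled peptide for full inhibition, DMSO wells as neutral | Schedule: 1 h incubation at room temperature before polarization reading | Buffer or medium: Sodium phosphate/NaCl buffer pH 7.4 with TCEP, IgG, Thesit | Doses: Single point, 20 µM | Measured by: Fluorescence polarization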
ARNT-TACC3 inh: disruptors of human ARNT/TACC3 interaction; inhibition, % at 9.99 µM; hit rate 0.66% among 390,000; AID 623870; AlphaScreen His-ARNT PAS-B/GST-TACC3 binding, luminescence; TACC3 fragment carries E629A point mutation; Q9Y6A5;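 active means mean inhibition of replicates at least 50% and at least half of replicates each reaching 50%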;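 further: 0% = complete ARNT plus TACC3 wells and 100% = ARNT alone without TACC3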
Rce1 inh: yeast Ras-converting enzyme inhibition | Q03530 | yeast membranes, quenched prenylated peptide cleavage fluorescence | calls only | hit rate 0.27% among 290,000 | AID 2563;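 active means fall in fluorescence gain of 50% or more versus controls, with final raw signal at or below 3038400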;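 further: plate controls were neutral control wells for no effect and wells lacking membranes for full effect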
Target sequence (Q03530 whole entry, looked up): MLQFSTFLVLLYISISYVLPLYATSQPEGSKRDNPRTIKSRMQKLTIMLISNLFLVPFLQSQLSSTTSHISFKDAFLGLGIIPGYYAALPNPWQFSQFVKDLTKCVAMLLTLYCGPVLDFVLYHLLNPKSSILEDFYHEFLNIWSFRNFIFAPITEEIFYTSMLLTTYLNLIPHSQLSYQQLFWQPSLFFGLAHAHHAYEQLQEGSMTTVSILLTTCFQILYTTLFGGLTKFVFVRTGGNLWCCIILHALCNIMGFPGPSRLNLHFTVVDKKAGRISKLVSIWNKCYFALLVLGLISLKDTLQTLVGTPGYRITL
CAL PDZ FP-2: blocks peptide binding to the human CAL PDZ domain; purified CAL PDZ, TMR-peptide fluorescence polarization, 1 h; hit rate 0.92% among 300,000; inhibition, % at 24.9 µM;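 active means mean inhibition of at least 30% with at least half of replicates also reaching 30%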;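 further: 0% = DMSO neutral control and 100% = excess unlabeled competitor peptide PRC23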
Numbers without * were called inactive; i = inactive; ? = inconclusive; · = not tested or not shown; + = active, no number; ! = a repeat was not active.

SMILES	AI-2 QS modul	CAL PDZ FP-1	ARNT-TACC3 inh	Rce1 inh	CAL PDZ FP-2
O=C(Nc1ccc(Cl)c([N+](=O)[O-])c1)c1ccc2c(c1)OCCO2	7	17	-2	i	30*
COCCN1C=C2C(=O)C(C)(OC(=O)CCc3ccccc3)C(=O)C=C2C=C1c1ccc(C#N)cc1 (centres undefined)	-4	1	+	i	1
O=C(NNc1nc2c(F)cccc2s1)C1=COCCO1	-5	-2	3	i	2
O=C(COc1ccccc1)NCC(=O)Nc1ccc(S(=O)(=O)NCc2ccco2)cc1	26	0	-4	i	-2
O=C(Cn1nnc(-c2ccccc2)n1)NNC(=O)c1ccccc1	3	0	-3	i	-3
CCCCN1CCCCC1C(=O)Nc1c(C)cccc1C (centres undefined)	·	-2	-3	·	-2
CN(C(=O)c1ccc(NC(=O)Cc2ccccc2)cc1)c1ccccc1	2	2	0	i	-5
CCn1c(=O)n(CC(=O)NCC2CCCO2)c(=O)c2c3c(sc21)COC(C)(C)C3 (centres undefined)	-6	-3	-17	i	-4
CCOc1ccc(OCCSc2nc3ccccc3o2)cc1	23	0	-11	i	-5
CCOC(=O)CSc1nnc(CNC(=O)c2cccc(C)c2)n1C	13	4	10	i	76*
O=C(N/N=C\c1ccccn1)c1ccccc1O	?	-3	59*	i	-3
OC(c1ccccn1)(c1ccccn1)c1ccccn1	13	-3	75*	i	-2
Cc1ccccc1/C=N/NC(=O)Cn1cnc([N+](=O)[O-])n1	19	0	4	i	-3
O=C(CN1CCCC1)N/N=C/c1c(O)ccc2ccccc12	-34	2	59*	i	-1
CC(C)COC(=O)NC1c2ccccc2Oc2ccccc21	8	-2	1	i	-2
COc1cc2c(cc1OC)CN(C(=S)Nc1ccccc1)CC2	-3	0	21	i	-2
NC(=O)Nc1ccc(C(=O)OCC(=O)N(Cc2ccccc2)C2CCS(=O)(=O)C2)cc1 (centres undefined)	29	0	-6	i	37*
O=C1CCSc2ccc(Cl)cc2N1Cc1ccccc1	3	0	-3	i	-5
Cc1ccc(C(=O)N/C(=C\c2ccco2)C(=O)NCCCn2ccnc2)cc1	21	1	98*	i	-7
Cc1cccc(N2CCN(C(=O)c3cccc(S(=O)(=O)N4CCCCC4)c3)CC2)c1C	·	0	5	·	69*
O=C1c2ccccc2C(=O)c2c(NCc3cccnc3)cccc21	9	-1	6	i	-3
CC1CCN(c2oc(-c3ccc(F)cc3)nc2C#N)CC1	3	0	11	+	-1
COc1ccccc1N1CCN(CCCCN2C(=O)C3CCCCN3C2=O)CC1 (centres undefined)	22	1	-7	i	0
O=C(NC12CC3CC(CC(C3)C1)C2)c1ccc([N+](=O)[O-])o1	-210*	0	1	i	-2
CCN(CC)c1ccc(/C=N/N=C(N)N)c(O)c1	4	-2	48*	i	0
SMILES	AI-2 QS modul	CAL PDZ FP-1	ARNT-TACC3 inh	Rce1 inh	CAL PDZ FP-2
Cc1ccccc1NC(=O)COC(=O)CNC(=O)c1sc2ccccc2c1Cl	12	-1	-2	i	2
CCOC(=O)c1sc2nc(C3CC3)cc(-c3ccc(OC)cc3)c2c1N	20	0	·	+	-1
CCOc1ccccc1/C=N/NC(=O)c1cccc(S(=O)(=O)N(CC)CC)c1	5	-1	-8	i	·
Oc1cccc(C(Nc2nccs2)c2ccc3cccnc3c2O)c1 (centres undefined)	-85*	0	40	i	-3
CCc1ccc(C(c2ccc(CC)cc2)C(Cl)Cl)cc1	·	0	·	·	-1
CCc1cnc(N2[C@@H](C#N)[C@@H](c3ccc(C4=CCCCC4)cc3)[C@@H]2CO)s1	·	·	22	·	·
O=C1c2cccc(NCCCNCCO)c2C(=O)c2cccc(NCCCNCCO)c21	·	7	49*	·	-3
CCCC(=O)N1CCN(c2ccc(NC(=O)c3cc4ccccc4o3)cc2Cl)CC1	35	-1	-8	+	-4
Cc1ccc(S(=O)(=O)Nc2c(C)n(C)n(-c3ccccc3)c2=O)cc1	2	10	2	i	54*!
COc1cc(NC(=O)CN2C(=O)CN(C)C2=O)c(C)cc1[N+](=O)[O-]	46	0	4	i	-2
CC1CCc2cc(F)ccc2N1C(=O)c1cccs1 (centres undefined)	14	-1	-3	i	32*
COc1ccc(S(=O)(=O)N(C)C[C@@H]2Oc3ccc(NC(=O)Nc4ccccc4)cc3C(=O)N([C@@H](C)CO)C[C@@H]2C)cc1	·	·	-3	·	·

Source: PubChem
